Source: PMC12667952 (bioRxiv, 2025)
Entries after “also recorded” stand apart in the source; their conditions may differ.

What was measured:
adrenergic receptors = test: Cerep panel off-target selectivity screen, adrenergic receptors; format: binding; conditions: 1 × 10^-5 M
hGlyT2^D633E = target: T1, hGlyT2^D633E (Homo sapiens, UniProt Q9Y345, D633E); test: Reversibility; format: cell-based
T1 sequence (Q9Y345 1-797 D633E): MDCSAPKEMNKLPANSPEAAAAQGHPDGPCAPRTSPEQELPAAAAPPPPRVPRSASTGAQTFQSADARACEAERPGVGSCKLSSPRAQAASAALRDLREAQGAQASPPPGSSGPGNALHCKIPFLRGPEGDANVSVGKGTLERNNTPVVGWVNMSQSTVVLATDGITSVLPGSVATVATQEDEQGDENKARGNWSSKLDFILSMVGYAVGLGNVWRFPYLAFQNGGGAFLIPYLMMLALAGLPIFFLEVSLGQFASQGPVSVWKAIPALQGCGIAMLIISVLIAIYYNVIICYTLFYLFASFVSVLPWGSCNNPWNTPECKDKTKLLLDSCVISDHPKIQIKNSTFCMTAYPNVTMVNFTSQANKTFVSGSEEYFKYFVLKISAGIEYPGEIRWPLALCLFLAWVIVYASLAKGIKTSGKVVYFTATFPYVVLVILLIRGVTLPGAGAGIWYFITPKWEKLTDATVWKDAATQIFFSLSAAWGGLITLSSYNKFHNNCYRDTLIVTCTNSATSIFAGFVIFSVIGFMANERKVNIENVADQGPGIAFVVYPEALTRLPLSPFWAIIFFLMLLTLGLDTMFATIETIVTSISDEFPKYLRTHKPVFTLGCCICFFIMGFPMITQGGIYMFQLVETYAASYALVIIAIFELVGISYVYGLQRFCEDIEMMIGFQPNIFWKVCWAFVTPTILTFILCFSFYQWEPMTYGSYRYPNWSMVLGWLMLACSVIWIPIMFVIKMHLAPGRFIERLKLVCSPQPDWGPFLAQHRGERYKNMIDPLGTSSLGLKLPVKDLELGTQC

naïve mice = test: Accelerating rotarod, motor coordination in naïve mice; format: in vivo, mouse
Outline: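 Naïve mice trained for 3 days on an accelerating rotarod with large cylinders (3 sessions/day at 30-min intervals, 5 min acclimatisation each day), speed rising from 4 to 20 rpm over 180 s. Test compound given i.p. in 5% Solutol in PBS. Tested at t = 0 and 30, 60, 90, 120 and 180 min post-dose. Performance normalised to % baseline.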

C57BL/6J mice = test: Conditioned place preference; format: in vivo, mouse; conditions: 50 and 150 mg/kg, i.p.
[1] = Study 2: in-life plasma and CNS drug exposure study in male C57BL/6 mice; format: in vivo, mouse; conditions: 50 mg/kg i.p., 30 min
Outline: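 Contract in-life study in male C57BL/6 mice (22 ± 2 g), acclimated for 3 days. Plasma and brain sampled at 30 and 120 min post-injection. Unbound plasma and brain concentrations calculated.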

Question: Which “Activity at adrenergic receptors” value (adrenergic receptors) does the source give for CN(C)C1(CNC(=O)c2ccc3c(c2)CCN3C(=O)c2ccccc2)CCOCC1 [RPI-GLYT2–82, 1-benzoyl-N-((4-(dimethylamino)tetrahydro-2H-pyran-4-yl)methyl)indoline-5-carboxamide] here?
Answer: inactive

Question: What about the “Washout of inhibitor from hGlyT2^D633E” value (hGlyT2^D633E) of the same compound?
Answer: almost immediate

Question: What about the “Adverse neuromotor effects or muscle weakness (rotarod, grip strength, sedation)” value (naïve mice; 50 mg/kg analgesic dose) of the same compound?
Answer: not associated with adverse neuromotor effects or muscle weakness

Question: What about the Rotarod performance (naïve mice; 250 mg/kg) of the same compound?
Answer: transient reduction in rotarod performance

Question: And the “Initial reduction in baseline rotarod performance” value (naïve mice; 250 mg/kg i.p., restored over the 90-minute time course)?
Answer: 61%

Question: And the “Preference for the paired chamber” value (C57BL/6J mice)?
Answer: did not increase preference; also recorded: no significant preference

Question: What about the “Cu,b, calculated unbound concentration in brain” value [1] of the same compound?
Answer: 597.89 nM
